ChEMBL document CHEMBL1153852, “Steroidal lactones as inhibitors of 17beta-hydroxysteroid dehydrogenase type 5: chemical synthesis, enzyme inhibitory activity, and assessment of estrogenic and androgenic activities” (Eur J Med Chem, 2009)
pIC50: −log10 of the molar value. Calls of active or inactive are those of the source. The rule behind the calls is not given here.

Key:
ZR-75-1 [1] = test: Estrogenic activity in human ZR-75-1 cells expressing estrogen receptor assessed as estrogen-induced cell proliferation at 1 uM after 9 days relative to estrogen; type: functional
Method in brief: (§1)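 ZR-75-1 cells are resuspended in phenol red-free RPMI 1640 with 5% dextran-charcoal-treated FBS and seeded at 10,000 cells/well. After 3 days of adhesion, lactones from ethanol stocks are added alone or with E2 (0.1 nM). Cells grow 9 days at 37 °C in 5% CO2, with medium changed every 2–3 days. DNA is measured by DABA fluorescence; E2-induced growth is set to 100%.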

ZR-75-1 [2] = test: Antiestrogenic activity in human ZR-75-1 cells expressing estrogen receptor assessed as inhibition of estrogen-induced cell proliferation at 1 uM after 9 days relative to estrogen; type: functional, cell-based; method in brief: as §1
[3] = molecular target: T1, Aldo-keto reductase family 1 member C3 (Homo sapiens, UniProt P42330); test: Inhibition of human 17beta-HSD5 expressed in HEK293 cells assessed as enzyme-mediated transformation of [14C]-4-androstene-3,17-dione in to [14C]-testosterone after 18 hrs; type: cell-based
T1 sequence (P42330 whole entry): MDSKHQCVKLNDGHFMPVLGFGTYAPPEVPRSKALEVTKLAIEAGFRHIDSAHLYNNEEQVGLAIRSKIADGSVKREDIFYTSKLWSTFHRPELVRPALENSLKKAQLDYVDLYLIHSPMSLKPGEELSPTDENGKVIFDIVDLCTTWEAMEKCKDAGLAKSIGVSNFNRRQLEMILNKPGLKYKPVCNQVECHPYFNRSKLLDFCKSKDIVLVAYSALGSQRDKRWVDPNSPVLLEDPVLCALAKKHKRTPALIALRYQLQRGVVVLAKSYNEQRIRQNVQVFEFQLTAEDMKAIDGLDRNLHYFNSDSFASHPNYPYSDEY
Method in brief: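 Intact HEK-293 cells stably over-expressing human 17β-HSD5, in fresh culture medium. [14C]-4-androstene-3,17-dione 0.1 μM with inhibitor added in ethanol (ethanol alone as control), 18 h.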

[4] = molecular target: T2, Aldo-keto reductase family 1 member C3 (Homo sapiens) (UniProt P42330); test: Inhibition of human 17beta-HSD5 expressed in HEK293 cells assessed as enzyme-mediated transformation of [14C]-4-androstene-3,17-dione in to [14C]-testosterone at 3 uM after 18 hrs; type: cell-based
T2 sequence (whole entry): T1 sequence (P42330 whole entry)
Method in brief: (§2)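 Intact HEK-293 cells stably over-expressing human 17β-HSD5, in freshly changed culture medium. [14C]-4-androstene-3,17-dione is added at 100 nM with inhibitor from an ethanolic solution; controls get ethanol only. After 18 h the conversion to [14C]-T is measured.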

Mus musculus [5] = species: Mus musculus; test: Androgenic activity in mouse SC115 cells expressing androgen receptor assessed as DHT-induced cell proliferation at 1 uM after 10 days relative to DHT; type: functional, cell-based
Method in brief: (§3)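 SC115 Shionogi clone selected for DHT sensitivity, in MEM with 2% dextran-charcoal-treated FCS, seeded at 20,000 cells/well. After 24 h the medium is renewed and lactones added at 0.1 and 1, without DHT. Final ethanol is 0.01%. Cells are grown 10 days at 37 °C in 5% CO2, with medium changed every 3–4 days. DNA is measured by DABA fluorescence; DHT-stimulated growth is set to 100%.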

[6] = molecular target: T3, 17-beta-hydroxysteroid dehydrogenase type 3 (Homo sapiens) (UniProt P37058); test: Inhibition of human 17beta-HSD3 expressed in HEK293 cells assessed as enzyme-mediated transformation of [14C]-4-androstene-3,17-dione in to [14C]-testosterone at 0.1 uM; type: cell-based
T3 sequence (whole entry): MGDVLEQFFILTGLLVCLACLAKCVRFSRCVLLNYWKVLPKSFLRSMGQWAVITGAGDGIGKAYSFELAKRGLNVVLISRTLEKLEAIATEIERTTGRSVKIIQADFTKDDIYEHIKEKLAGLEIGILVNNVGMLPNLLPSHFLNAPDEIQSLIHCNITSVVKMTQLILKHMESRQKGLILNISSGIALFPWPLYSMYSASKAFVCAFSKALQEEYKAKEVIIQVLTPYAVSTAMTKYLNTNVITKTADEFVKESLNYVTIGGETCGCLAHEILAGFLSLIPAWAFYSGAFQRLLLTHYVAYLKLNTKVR

Mus musculus [7] = species: Mus musculus; test: Androgenic activity in mouse SC115 cells expressing androgen receptor assessed as DHT-induced cell proliferation at 0.1 uM after 10 days relative to DHT; type: functional, cell-based; method in brief: as §3
ZR-75-1 [8] = test: Antiestrogenic activity in human ZR-75-1 cells expressing estrogen receptor assessed as inhibition of estrogen-induced cell proliferation at 0.03 uM after 9 days relative to estrogen; type: functional, cell-based; method in brief: as §1
[9] = molecular target: T2, Aldo-keto reductase family 1 member C3 (Homo sapiens); test: Inhibition of human 17beta-HSD5 expressed in HEK293 cells assessed as enzyme-mediated transformation of [14C]-4-androstene-3,17-dione in to [14C]-testosterone at 0.3 uM after 18 hrs; type: cell-based; method in brief: as §2
[10] = molecular target: T4, 17-beta-hydroxysteroid dehydrogenase type 2 (Homo sapiens) (UniProt P37059); test: Inhibition of human 17beta-HSD2 expressed in HEK293 cells assessed as enzyme-mediated transformation of [14C]-testosterone in to [14C]-4-androstene-3,17-dione at 0.1 uM; type: cell-based
T4 sequence (whole entry): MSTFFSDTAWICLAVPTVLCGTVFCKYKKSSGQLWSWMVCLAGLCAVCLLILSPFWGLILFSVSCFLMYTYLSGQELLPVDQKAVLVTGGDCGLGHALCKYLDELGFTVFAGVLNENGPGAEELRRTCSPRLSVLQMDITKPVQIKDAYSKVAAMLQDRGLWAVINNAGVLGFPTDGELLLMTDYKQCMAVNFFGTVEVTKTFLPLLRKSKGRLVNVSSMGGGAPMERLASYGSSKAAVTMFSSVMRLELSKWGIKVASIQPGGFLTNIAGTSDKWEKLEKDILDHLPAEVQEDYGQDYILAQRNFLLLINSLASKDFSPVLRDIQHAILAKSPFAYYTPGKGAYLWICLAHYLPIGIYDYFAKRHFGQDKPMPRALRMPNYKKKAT

| Activity [10] | Structure (SMILES) | Activity (ZR-75-1 [1]) | Activity (ZR-75-1 [2]) | pIC50 [3] | inhibition [4] | Activity (Mus musculus [5]) | inhibition [6] | Activity (Mus musculus [7]) | Activity (ZR-75-1 [8]) | inhibition [9] |
| --- | --- | --- | --- | --- | --- | --- | --- | --- | --- | --- |
| – | CC1(C)CC[C@@]2(CC[C@H]3[C@@H]4CCc5ccccc5[C@H]4CC[C@@]32C)OC1=O | 50% | inactive | 8.54 | 95% | inactive | 25% | inactive | inactive | 94% |
| inactive | CC1(C)CC[C@@]2(CC[C@H]3[C@@H]4CCc5cc(O)ccc5[C@H]4CC[C@@]32C)OC1=O | 30% | Active | 7.55 | 94% | inactive | – | inactive | inactive | 86% |
